Activity calls are given as the source filed them. No cut-off for these calls is given here.
Experiments:
Nucleic Acid [1] = assay: Binding affinity to pGEM2 DNA assessed as DNA intercalation at >=50 uM by DNA unwinding assay; assay type: nucleic-acid assay
How it was run: (§1)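 Drug-induced DNA unwinding measured with pGEM2 plasmid DNA relaxed by wheat germ DNA topoisomerase I, following a previously described method.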

[2] = molecular target: T1, DNA gyrase (Escherichia coli) (UniProt P0AES6+P0AES4); assay: Inhibition of Escherichia coli recombinant DNA gyrase assessed as enzyme-mediated supercoiling of relaxed pRSET A-DNA at 170 uM by agarose gel electrophoresis in presence of 0.025% Triton X-100; assay type: protein-complex assay; design: scale not given: the % may be the effect or the level left
How it was run: (§2)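 Gyrase reconstituted from purified GyrA and GyrB (1:1.4); substrate is pRSET A relaxed with wheat germ topo I. 0.5 μg DNA and drug preincubated on ice 10 min in Tris-acetate pH 7.9, KOAc, Mg acetate, DTT, 1.5 mM ATP, spermidine, BSA. Started with 2.5 nM GyrA/3.5 nM GyrB, 30°C 30 min, then SDS/EDTA stop. 1% agarose gel, ethidium stain, densitometry; % supercoiled versus no-drug control.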

[3] = Inhibition of Escherichia coli recombinant DNA gyrase-mediated supercoiling of relaxed pRSET A-DNA by agarose gel electrophoresis; how it was run: as §2
[4] = molecular target: T1, DNA gyrase (Escherichia coli); assay: Inhibition of Escherichia coli recombinant DNA gyrase assessed as enzyme-mediated supercoiling of relaxed pRSET A-DNA at 170 uM by agarose gel electrophoresis in presence of 0.01% Triton X-100; assay type: protein-complex assay; design: scale not given: the % may be the effect or the level left; how it was run: as §2
[5] = molecular target: T1, DNA gyrase (Escherichia coli); assay: Inhibition of Escherichia coli recombinant DNA gyrase assessed as enzyme-mediated supercoiling of relaxed pRSET A-DNA at 170 uM by agarose gel electrophoresis; assay type: protein-complex assay; design: scale not given: the % may be the effect or the level left; how it was run: as §2
Nucleic Acid [6] = assay: Binding affinity to pGEM2 DNA assessed as DNA intercalation at 100 uM by DNA unwinding assay; assay type: nucleic-acid assay; how it was run: as §1
Nucleic Acid [7] = assay: Binding affinity to pGEM2 DNA assessed as DNA intercalation at 1600 uM by DNA unwinding assay; assay type: nucleic-acid assay; how it was run: as §1
[8] = molecular target: T1, DNA gyrase (Escherichia coli); assay: Inhibition of Escherichia coli recombinant DNA gyrase assessed as enzyme-mediated supercoiling of relaxed pRSET A-DNA at 640 uM by agarose gel electrophoresis; assay type: protein-complex assay; design: scale not given: the % may be the effect or the level left
How it was run: (§3)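 GyrA and GyrB, expressed in E. coli XL1-Blue and purified, reconstituted 1:1.4 (2.5 nM GyrA, 3.5 nM GyrB). Substrate was 0.5 μg relaxed pRSET A DNA (topoisomerase I-relaxed). Buffer: 25 mM Tris-acetate pH 7.9, 20 mM K acetate, 10 mM Mg acetate, 2 mM DTT, 1.5 mM ATP, 5 mM spermidine, 50 μg/ml BSA. Drug preincubated 10 min on ice; reaction 30 min at 30°C. Run on 1% agarose 20 h, stained with ethidium bromide, bands quantitated. % supercoiled DNA expressed relative to no-drug control.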

Escherichia coli [9] = assay: Antibacterial activity against Escherichia coli XL1-Blue assessed as growth inhibition at 21 uM after 60 mins; assay type: functional, organism-based
How it was run: (§4)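 Log-phase E. coli XL1-Blue (overnight LB cultures at 37°C diluted to OD595 0.05 in fresh LB, shaken at 37°C until log phase) transferred into flasks containing filter-sterilized drug at various concentrations. Shaking growth continued at 37°C. Growth followed by culture absorbance at OD595 over time.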

[10] = Inhibition of Escherichia coli DNA gyrase B ATPase activity by spectrophotometry
How it was run: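 DNA-independent ATPase of purified E. coli GyrB (40 nM) with 2 mM ATP. ATP hydrolysis coupled to NADH oxidation and read spectrophotometrically. Ki calculated from Ki(app) as Ki = Ki(app)/(1 + [ATP]/Km), taking Km 0.3 mM for E. coli gyrase ATPase.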

Escherichia coli [11] = assay: Antibacterial activity against Escherichia coli XL1-Blue assessed as complete inhibition at 192 uM with in 30 mins; assay type: functional, organism-based; how it was run: as §4
Nucleic Acid [12] = assay: Binding affinity to pGEM2 DNA assessed as DNA intercalation at 640 uM by DNA unwinding assay; assay type: nucleic-acid assay
Escherichia coli [13] = assay: Inhibition of Escherichia coli recombinant DNA gyrase-mediated supercoiling activity of relaxed pRSET A-DNA at 192 uM by agarose gel electrophoresis; design: scale not given: the % may be the effect or the level left; how it was run: as §3
[14] = molecular target: T1, DNA gyrase (Escherichia coli); assay: Inhibition of Escherichia coli recombinant DNA gyrase assessed as enzyme-mediated supercoiling of relaxed pRSET A-DNA at 640 uM by agarose gel electrophoresis in presence of 0.01% Triton X-100; assay type: protein-complex assay; design: scale not given: the % may be the effect or the level left; how it was run: as §3
Escherichia coli [15] = assay: Antibacterial activity against Escherichia coli XL1-Blue assessed as growth inhibition at 64 uM after 30 mins; assay type: functional, organism-based; how it was run: as §4
Nucleic Acid [16] = assay: Binding affinity to pGEM2 DNA assessed as DNA intercalation at 1.6 mM by DNA unwinding assay
Escherichia coli [17] = assay: Inhibition of Escherichia coli DNA gyrase B ATPase activity up to 1.5 mM by spectrophotometry
How it was run: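 DNA-independent ATPase of purified E. coli GyrB (40 nM) with 2 mM ATP, read spectrophotometrically by coupling ATP hydrolysis to NADH oxidation. Ki calculated as Ki(app)/(1 + [ATP]/Km), with Km 0.3 mM for E. coli gyrase ATPase.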

## O=c1ccc2nccc3c4ccccc4n1c23 [CANTHIN-6-ONE]
Nucleic Acid [1]
  Activity: Active
[2]
  Activity: 12%
[3]
  IC50: 50 µM
[4]
  Activity: 13%
[5]
  Activity: 7%

## O=c1[nH]nc(-c2cc(-c3ccccc3)nc3ccccc23)o1
Nucleic Acid [6]
  Activity: inactive
[3]
  IC50: 72 µM

## O=NNc1cnc(O)nc1O
Nucleic Acid [7]
  Activity: inactive
[8]
  Activity: 10%
Escherichia coli [9]
  Activity: Active
[10]
  Ki: 149 µM
Escherichia coli [11]
  Activity: Active
[3]
  IC50: 338 µM
Nucleic Acid [12]
  Activity: inactive
Escherichia coli [13]
  Activity: > 30%
[14]
  Activity: 17%
Escherichia coli [15]
  Activity: Active

## O=Cc1c[nH]nn1
Nucleic Acid [7]
  Activity: inactive
[3]
  IC50: 737 µM

## NC(=O)c1[nH]cnc1N
Nucleic Acid [7]
  Activity: inactive
Nucleic Acid [16]
  Activity: inactive
Escherichia coli [17]
  Activity: inactive
[3]
  IC50: 814 µM

## O=C(O)c1cn(C2CC2)c2cc(N3CCNCC3)c(F)cc2c1=O [CIPROFLOXACIN]
[3]
  IC50: 1.2 µM

## CO[C@@H]1[C@@H](OC(=O)c2ccc(C)[nH]2)[C@@H](O)[C@@H](Oc2ccc3c(O)c(NC(=O)c4c[nH]c(C(=O)Nc5c(O)c6ccc(O[C@H]7OC(C)(C)[C@H](OC)[C@@H](OC(=O)c8ccc(C)[nH]8)[C@H]7O)c(C)c6oc5=O)c4C)c(=O)oc3c2C)OC1(C)C [COUMERMYCIN]
[3]
  IC50: 0.04 µM
